The record followed here is ChEMBL document CHEMBL3352613, “Crystal Structures and Structure-Activity Relationships of Imidazothiazole Derivatives as IDO1 Inhibitors” (ACS Med Chem Lett, 2014).

For this experiment, the target named is Indoleamine 2,3-dioxygenase 1 (Homo sapiens, UniProt P14902). The experiment in a line: Inhibition of human IDO1 assessed as reduction in convertion of N-formylkynurenine to kynurenine incubated for 30 mins. A digest of the protocol:
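IC50 values were taken as the mean of at least two independent assays.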

Chain of Indoleamine 2,3-dioxygenase 1 (P14902 whole entry): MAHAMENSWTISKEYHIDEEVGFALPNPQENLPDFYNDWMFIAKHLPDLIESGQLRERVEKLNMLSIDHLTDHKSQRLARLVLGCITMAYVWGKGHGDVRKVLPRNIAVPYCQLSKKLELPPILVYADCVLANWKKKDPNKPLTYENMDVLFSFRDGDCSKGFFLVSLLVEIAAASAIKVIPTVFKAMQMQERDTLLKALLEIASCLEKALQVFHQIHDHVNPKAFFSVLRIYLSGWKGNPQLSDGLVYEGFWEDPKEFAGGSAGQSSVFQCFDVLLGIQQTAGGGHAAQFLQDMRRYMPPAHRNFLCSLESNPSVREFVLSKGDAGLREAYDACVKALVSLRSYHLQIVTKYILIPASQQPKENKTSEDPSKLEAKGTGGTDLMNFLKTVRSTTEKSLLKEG

`CCOC(=O)c1cnc2scc(-c3ccccc3)n12`: the IC50 was more than 100 µM.

Turning to `Cc1ccc(-c2csc3ncc(C)n23)cc1`, the half-maximal inhibitory concentration (IC50) was determined as 1.3 µM.

For the compound `Cc1ccc(-c2csc3nnc(SCC(=O)Nc4ccc5c(c4)OCO5)n23)cc1`, the IC50 is 3 µM.

In the case of `CCOC(=O)c1cnc2scc(Cc3ccccc3)n12`, the concentration for half-maximal inhibition (IC50) is more than 100 µM.

Regarding `CCOC(=O)c1cnc2scc(-c3cccc(C)c3)n12`, the IC50 was more than 100 µM.

For `CCOC(=O)c1cnc2scc(-c3ccc(CC)cc3)n12`, the half-inhibitory concentration (IC50) came to 24 µM.

Regarding `COc1ccc(NC(=O)NCc2cnc3scc(-c4ccc(Br)cc4)n23)cc1`, the half-inhibitory concentration (IC50) amounted to 0.19 µM.

For `CCOC(=O)c1cnc2scc(-c3ccc(C)cc3)n12`, the half-inhibitory concentration (IC50) worked out at 18 µM.

For `Cc1ccc(-c2csc3ncc(C(=O)NCCc4cccc(Cl)c4)n23)cc1`, the IC50 came out at 1.9 µM.

Regarding `N#Cc1ccc(NC(=O)NCc2cnc3scc(-c4ccc(Br)cc4)n23)cc1`, the IC50 came out at 0.077 µM.

Consider `Cc1ccc(-c2csc3ncc(C(=O)NCCc4ccccc4)n23)cc1`, for which the 50% inhibitory concentration (IC50) came out at 3.5 µM.

As to `O=C(NCc1cnc2scc(-c3ccc(Br)cc3)n12)Nc1ccc2c(c1)OCO2`, the IC50 came to 0.12 µM.

As to `CCOC(=O)c1cnc2scc(C3=CCCCC3)n12`, the IC50 is more than 100 µM.

As to `Cc1ccc(-c2csc3ncc(C(=O)NCCc4ccc5c(c4)OCO5)n23)cc1`, the IC50 stood at 3.6 µM.

Turning to `COc1cccc(NC(=O)NCc2cnc3scc(-c4ccc(Br)cc4)n23)c1`, the concentration for half-maximal inhibition (IC50) was determined as 0.16 µM.

As for `CCOC(=O)c1cnc2scc(-c3ccc(Cl)cc3)n12`, the concentration for half-maximal inhibition (IC50) stood at 8.1 µM.

With `CCOC(=O)c1cnc2scc(-c3ccc(Br)cc3)n12`, the IC50 was determined as 5.5 µM.

Consider `O=C(NCc1cnc2scc(-c3ccc(Br)cc3)n12)NC1CCCCC1`, for which the IC50 is 1.8 µM.

In the case of `O=C(NCc1ccccc1)NCc1cnc2scc(-c3ccc(Br)cc3)n12`, the 50% inhibitory concentration (IC50) was determined as 0.75 µM.

In the case of `CCOC(=O)c1cnc2scc(-c3ccc(OC)cc3)n12`, the IC50 is 56 µM.

As to `O=C(NCc1cnc2scc(-c3ccc(Br)cc3)n12)Nc1ccccc1`, the concentration for half-maximal inhibition (IC50) came out at 0.22 µM.

In the case of `CCOC(=O)c1cnc2sc3ccccc3n12`, the 50% inhibitory concentration (IC50) was more than 100 µM.

For the compound `CCOC(=O)c1cnc2scc(-c3ccccc3C)n12`, the 50% inhibitory concentration (IC50) is more than 100 µM.
